Screening results from PubChem BioAssay.
bCat KO growth = primary screen for growth suppressors in beta-catenin knockout HCT116 cells (colon tumor, human) | HCT116 beta-catenin knockout viability, CellTiter-Glo, 60 h; active compounds read low | viability, % at 10 µM | 140,000 tested, 1.5% active;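 active = viability at or under a set limit, the compound median less 4 SD, cut at about 6% in these data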;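 also: 0% = Hyamine 1622 control at 20 µM and 100% = untreated cell control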
HCT116 PTEN-null = growth suppression of PTEN-null HCT116, primary screen, cell-based, CellTiter-Glo | 140,000 tested, 1.2% active | viability, % at 10 µM | HCT116 PTEN-null viability, 60 h; active compounds read low | AID 827, 2007;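 active = viability at or below a set limit, 4 SD under the median of all tested compounds, cut at about 3.7% in these data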;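 also: PTEN knockout HCT116 line with beta catenin targeted HCT116 as companion control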
HUVEC prolif 384 = inhibitors of HUVEC proliferation, primary screen, cell-based, 384-well | CellTiter-Glo luminescence, 72 h; active compounds read low | viability, % at 10 µM (by protocol) | 86,000 tested, 1.1% active;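 active = viability at or below 30%; inactive = viability above 30%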;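 also: 100% = median luminescence of DMSO-only cell control wells on each plate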
Lung fibro prol = antiproliferative effect on LL 47 fibroblasts – human, LL 47 cells, CellTiter-Glo luminescence, primary screen. LL 47 human lung fibroblast viability, ATP luminescence; active compounds read low. 85,000 tested, 1.1% active. viability, % at 10 µM. AID 719, 2007;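 active = viability at or below 50% in the single dose screen; inactive = viability above 50%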;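 also: compound exposure lasted 72 h before the ATP readout; 100% = median luminescence of untreated cell-only wells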
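Benchmarks: Cell-only wells, no compound | Test system: LL 47 human lung fibroblasts, passage 12 or lower | Input: 1,150 cells/well | Measured by: CellTiter-Glo luminescence measuring cellular ATP | Medium: IMEM, 15% FBS supplement | Schedule: Overnight attachment after seeding, then 72 h compound exposure at 37 °C | Doses: Compound addition at 0.1% DMSO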
H69AR growth 86K = proliferation blockers of H69AR lung cancer cells, primary screen, cell-based, human, 86K library; viability, % at 10 µM; 85,000 tested, 6% active; H69AR lung tumor viability, ATP luminescence, 72 h; active compounds read low;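 active = viability at or below 40%; inactive = viability above 40%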;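 also: multidrug resistant small cell line overexpressing MRP-1 efflux transporter; 100% = mean luminescence of untreated control wells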
Numbers without * were called inactive. The full list was thinned out, with hits kept by preference.

Screening O=C(CCN1CCc2ccccc21)c1ccc2c(c1)OCCO2 returned bCat KO growth 11.6, HCT116 PTEN-null 12.4, HUVEC prolif 384 100.7, Lung fibro prol 95.5 and H69AR growth 86K 92.1.
For COc1ccccc1C(=O)/C=C/c1ccc(N2CCCCC2)c([N+](=O)[O-])c1 the results were bCat KO growth 1.5* and HCT116 PTEN-null 1.4*.
For Cc1cc(NC(=O)c2ccc3c(c2)C(=O)N(CCC(C)C)C3=O)no1 the results were bCat KO growth 71.5, HCT116 PTEN-null 67.8, HUVEC prolif 384 93.2, Lung fibro prol 99.5 and H69AR growth 86K 39.9*.
`O=C1COc2ccc(C(=O)CSc3nnc(Cc4cccs4)n3-c3ccc(Cl)cc3)cc2N1` gave bCat KO growth 80.4, HCT116 PTEN-null 77.3, HUVEC prolif 384 83.3, Lung fibro prol 98.5 and H69AR growth 86K 27.1*.
COc1ccccc1NC(=O)N(Cc1ccco1)Cc1cc2ccc(C)c(C)c2[nH]c1=O was read as bCat KO growth 16.6, HCT116 PTEN-null 24.1, HUVEC prolif 384 59.1, Lung fibro prol 55.0 and H69AR growth 86K 17.4*.
`COCCNC(=S)N1C2CCC1CC(NC(=O)NC13CC4CC(CC(C4)C1)C3)C2` (centres undefined) gave bCat KO growth 112.3 and HCT116 PTEN-null 95.3.
For Cc1[nH]n2c(=O)cc(C(C)C)nc2c1-c1ccccc1 the results were bCat KO growth 66.7, HCT116 PTEN-null 73.8, HUVEC prolif 384 57.9, Lung fibro prol 66.4 and H69AR growth 86K 14.3*.
`Cc1cc(-n2nc(C)cc2C)n2nc(C)c(-c3ccc(Cl)cc3)c2n1` gave bCat KO growth 16.1, HCT116 PTEN-null 21.9, HUVEC prolif 384 82.7, Lung fibro prol 46.4* and H69AR growth 86K 44.3.
For Cc1nc2c(c(=O)n1CCC1=CCCCC1)c1nc3ccccc3nc1n2/N=C/c1ccccc1 the results were bCat KO growth 96.8, HCT116 PTEN-null 80.5, HUVEC prolif 384 96.5, Lung fibro prol 109.0 and H69AR growth 86K 83.5.
For Cn1c(=O)cc(OCC(=O)NCCCN2CCN(c3cccc(Cl)c3)CC2)c2ccccc21 the results were bCat KO growth 12.6, HCT116 PTEN-null 15.6, HUVEC prolif 384 74.7, Lung fibro prol 82.4 and H69AR growth 86K 49.1.
`COc1cc(/C=N/NC(=O)c2cc(-c3ccccc3OC(C)C)nc3ccccc23)ccc1O` gave bCat KO growth 65.5 and HCT116 PTEN-null 63.4.
For CC(C)c1ccc2c(c1)C1(NN=C(c3ccccc3)S1)C(=O)N2 (centres undefined) the results were bCat KO growth 4.5*, HCT116 PTEN-null 8.7, HUVEC prolif 384 3.4*, Lung fibro prol 42.5* and H69AR growth 86K 17.5*.
`CCOC(=O)C1=C(NC(=O)c2ccc(Br)o2)Nc2ccccc2N=C1` gave bCat KO growth 83.0, HCT116 PTEN-null 107.6, HUVEC prolif 384 91.8, Lung fibro prol 82.5 and H69AR growth 86K 31.2*.
`CCOC(=O)C1=C(c2ccccc2)NC(SCC(N)=O)=C(C#N)C1c1cccnc1` (centres undefined) gave bCat KO growth 82.0 and HCT116 PTEN-null 80.1.
Screening Cc1cccc(NC(=O)C2CCCN(S(=O)(=O)c3c(C)nn(C)c3C)C2)n1 (centres undefined) returned bCat KO growth 78.4, HCT116 PTEN-null 81.6, HUVEC prolif 384 96.3, Lung fibro prol 85.3 and H69AR growth 86K 38.5*.
Screening CCCN1C(=O)CN(C2CCCCCC2)C(=O)C1c1ccc(C)cc1 (centres undefined) returned bCat KO growth 91.6, HCT116 PTEN-null 93.9, HUVEC prolif 384 88.9, Lung fibro prol 95.1 and H69AR growth 86K 94.7.
For CN(C)S(=O)(=O)N1CCc2ccccc21 the results were bCat KO growth 87.8, HCT116 PTEN-null 96.7, HUVEC prolif 384 98.3, Lung fibro prol 98.8 and H69AR growth 86K 56.0.
Screening COc1ccccc1-c1c(C)nn2c(N3CCCCCC3)cc(C)nc12 returned bCat KO growth 2.6* and HCT116 PTEN-null 3.2*.
For COc1ccc(-c2cc(C#N)nc(Oc3ccc(Cl)cc3)n2)cc1 the results were bCat KO growth 55.9 and HCT116 PTEN-null 65.7.
For CCOc1ccc(OCC)c(NC(=O)CN2CCN(c3cccc(C)c3)C(C)C2)c1 (centres undefined) the results were bCat KO growth 31.9, HCT116 PTEN-null 87.9, HUVEC prolif 384 62.9, Lung fibro prol 76.2 and H69AR growth 86K 19.3*.
Screening COc1ccccc1NC(=O)N1CCC(c2nc3cc(C)c(C)cc3[nH]2)CC1 returned bCat KO growth 15.7, HCT116 PTEN-null 14.3, HUVEC prolif 384 36.9, Lung fibro prol 48.3* and H69AR growth 86K 26.7*.
`COc1cc(C(Nc2ccccn2)c2ccc3ccc(C)nc3c2O)cc(OC)c1O` (centres undefined) gave bCat KO growth 2.9*, HCT116 PTEN-null 2.5*, HUVEC prolif 384 13.9*, Lung fibro prol 38.3* and H69AR growth 86K 0.3*.
`O=c1c2ccccc2nnn1CSc1nc2cc(Cl)ccc2c(=O)n1Cc1ccco1` gave HUVEC prolif 384 54.6, Lung fibro prol 61.1 and H69AR growth 86K 27.9*.
`Cc1ccc(-c2nnn(CC(=O)Nc3ccc(S(=O)(=O)N4CCC(C)CC4)cc3)n2)cc1` gave bCat KO growth 75.1, HCT116 PTEN-null 55.6, HUVEC prolif 384 65.6, Lung fibro prol 68.3 and H69AR growth 86K 21.4*.
Screening CCCS(=O)(=O)N1CCN(CCCc2ccccc2)CC1 returned bCat KO growth 93.7, HCT116 PTEN-null 96.0, HUVEC prolif 384 91.6 and Lung fibro prol 97.0.
Screening Cc1nc(NC(=O)CSc2nc3cccnc3n2Cc2ccccc2)sc1C returned bCat KO growth 76.4, HCT116 PTEN-null 88.6, HUVEC prolif 384 32.9, Lung fibro prol 50.9 and H69AR growth 86K 17.8*.
COc1ccc(C2c3ccc4ccccc4c3Oc3ncn(CCN4CCOCC4)c(=N)c32)cc1 (centres undefined) was read as bCat KO growth 2.1*, HCT116 PTEN-null 1.8*, HUVEC prolif 384 2.1*, Lung fibro prol 3.2* and H69AR growth 86K 1.9*.
`Cc1cc2ncn(/N=C/c3ccc([N+](=O)[O-])s3)c2cc1C` gave bCat KO growth 1.5* and HCT116 PTEN-null 1.2*.
CCOC(=O)CSC1=C(C#N)C(c2ccc(C)o2)CC(=O)N1 (centres undefined) was read as bCat KO growth 11.7, HCT116 PTEN-null 15.9, HUVEC prolif 384 33.5, Lung fibro prol 48.6* and H69AR growth 86K 94.3.
N/C(=N\c1nc2ccccc2o1)NC(=O)c1ccccc1F was read as bCat KO growth 101.1, HCT116 PTEN-null 91.7, HUVEC prolif 384 91.9, Lung fibro prol 104.5 and H69AR growth 86K 74.9.
Screening COc1cc(C(=O)Oc2ccccc2/C=N/NC(=O)c2ccc(C)c(Cl)c2)cc(OC)c1OC returned bCat KO growth 5.2* and HCT116 PTEN-null 2.7*.
Screening CCCS(=O)(=O)N1CCN(CC2CC3C=CC2C3)CC1 (centres undefined) returned bCat KO growth 76.4 and HCT116 PTEN-null 83.5.
For CCNc1ccc(Br)cc(C(=O)/C=C/c2ccc(Cl)cc2)c1=O the results were bCat KO growth 7.0 and HCT116 PTEN-null 4.2.
Screening O=[N+]([O-])/C=C/c1cn(Cc2ccc(F)cc2)c2ccccc12 returned bCat KO growth 1.9* and HCT116 PTEN-null 1.4*.
Nc1c(S(=O)(=O)c2ccccc2)c2nc3ccccc3nc2n1/N=C/c1cccc(O)c1 was read as bCat KO growth 8.6, HCT116 PTEN-null 3.6*, HUVEC prolif 384 6.9*, Lung fibro prol 100.3 and H69AR growth 86K 1.4*.
